Measured values from different studies.
Lines come from different studies, so protocols differ.
GPR84: G-protein coupled receptor 84 (GPR84, Homo sapiens, UniProt Q9NQS5)
Peroxisome proliferator-activated receptor alpha: Peroxisome proliferator-activated receptor alpha (Rattus norvegicus, UniProt P37230)

CCC(C)N1CCCn2c1nc1c2c(=O)n(C)c(=O)n1C (centres unmarked) — Ki (Adenosine receptor A3 (ADORA3, Homo sapiens, UniProt P0DMS8); ligand displacement, radioligand; cell membranes): > 10000 nM
CC(=O)N[C@H]1CSSC[C@@H](C(=O)N[C@@H](Cc2c[nH]c3ccccc23)C(N)=O)NC(=O)[C@H](Cc2ccccc2)NC(=O)[C@H](CCCNC(=N)N)NC1=O — IC50 (Melanocortin receptor 3 (MC3R, Homo sapiens, UniProt P41968); ligand displacement, radioligand): 1200 nM
CCCC[C@H](NC(=O)[C@H](CO)NC(=O)[C@H](Cc1ccc(O)cc1)NC(=O)[C@H](CO)NC(C)=O)C(=O)N[C@@H](CCC(=O)O)C(=O)N[C@@H](Cc1c[nH]cn1)C(=O)N[C@@H](C)C(=O)N[C@@H](CCCNC(=N)N)C(=O)N[C@@H](Cc1c[nH]c2ccccc12)C(=O)NCC(=O)N[C@@H](CCCCN)C(=O)N1CCC[C@H]1C(=O)N[C@H](C(=O)NCC(=O)N[C@@H](CCCCN)C(=O)N[C@@H](CCCCN)C(=O)N[C@@H](CCCNC(=N)N)C(N)=O)C(C)C — EC50 (Melanocyte-stimulating hormone receptor (MC1R, Homo sapiens, UniProt Q01726); cAMP, agonist): 7.8 nM
CN1CCN(c2ccc(Nc3ncc4cc(C#N)c(=O)n(C5CCCC5)c4n3)cc2)CC1 — IC50 (Mitogen-activated protein kinase 8 (MAPK8, Homo sapiens, UniProt P45983); enzyme activity, inhibitor): > 10000 nM
C=CC(=O)Nc1cc(Nc2nccc(-c3cn(C4CC4)c4ccccc34)n2)c(OC)cc1N(C)CCN(C)C — IC50 (Epidermal growth factor receptor (EGFR, Homo sapiens, UniProt P00533, G719C); enzyme activity, inhibitor, TR-FRET): 17.2 nM
CC(C)(C)c1ccc(CCNc2cc(=O)[nH]c(=O)[nH]2)cc1 — EC50 (GPR84; cAMP, agonist): 43.7 nM
Cc1cccc(Nc2cc(Cl)nc(SCC(=O)O)n2)c1C — EC50 (Peroxisome proliferator-activated receptor alpha; reporter gene, agonist, luciferase): 9500 nM
Cc1cc2nc3c(=O)[nH]c(=O)nc-3n(C[C@H](O)[C@H](O)[C@H](O)COP(=O)(O)OP(=O)(O)OC[C@H]3O[C@@H](n4cnc5c(N)ncnc54)[C@H](O)[C@@H]3O)c2cc1C — Kd (Probable ATP-dependent RNA helicase DDX6 (Homo sapiens, UniProt P26196); binding; lysate): 77 nM
O=c1cc(NCCc2cccs2)[nH]c(=O)[nH]1 — EC50 (GPR84; cAMP, agonist): 191 nM
CC(C)c1nc2cc(OCCCCN3CCN(c4cccc5c4OCCN5)CC3)ccc2s1 — EC50 (D(2) dopamine receptor (DRD2, Homo sapiens, UniProt P14416); cAMP, agonist, luciferase): 2.8 nM
Cc1nc(-c2ccc(C(F)(F)F)cc2)sc1C(=O)NCc1ccc(OC(C)(C)C(=O)O)cc1 — EC50 (Peroxisome proliferator-activated receptor alpha; reporter gene, agonist, luciferase): 2200 nM
